Experimental data from ChEMBL document CHEMBL4513216, “Probing the Open Global Health Chemical Diversity Library for Multistage-Active Starting Points for Next-Generation Antimalarials” (ACS Infect Dis, 2020).

Experiment: Toxicity liver stage against HepG2, at 10uM
Assay type: cell-based
Parameters: test concentration 10 uM, cell line HepG2-A16-CD81EGFP
Details: human, HepG2-A16-CD81EGFP cells; read-out: INHIBITION
Procedure, shortened: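 Uninfected HepG2-A16-CD81EGFP cells, 3 × 10^3 per well, 1536-well, plated on prespotted compound at 10 μM final, parasite-free screening media added to match infected plates; puromycin 10 μM positive, DMSO 0.5% negative; run in parallel with 48 h PbLuc assay at 37 °C, 5% CO2; viability by CellTiter-Glo luminescence, normalized to controls.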

Compound	cytotoxicity at 10 µM
O=C(NC[C@H]1OC[C@@H](NC2COC2)[C@@H]1O)c1cccs1	0.0331%
CC(C)N1C[C@@H](F)[C@@H](OCc2nc3ncccc3[nH]2)C1	5.47%
CN1C(=O)C2(CC(=O)Nc3[nH]ncc32)c2cc(F)ccc21 (stereo not drawn)	0.488%
Cc1nc(NC(=O)CN2C(=O)c3ccccc3NC2C(C)C)sc1C (stereo not drawn)	0.585%
Cn1ccc2c(C(=O)NC3CN4CCC3CC4)cccc21 (stereo not drawn)	-46.8%
O=C1CSC(c2ccccc2)c2c(n(C3CCOCC3)[nH]c2=O)N1 (stereo not drawn)	-4.69%
Nc1nc2c(c(NC(=O)Nc3ccccc3)n1)CCCC2	-9.74%
NC(=O)Cc1csc(NC(=O)C2CSCCC(=O)N2)n1 (stereo not drawn)	0.722%
O=C(NC1CCC1)c1n[nH]c2c1CNCC2	1.67%
Cc1cnc(N2C[C@@H]3[C@@H](C2)OCC(=O)N3CC2CC2)nc1	-0.357%
O=C(c1ncccn1)N1C[C@@H]2CN(CC3CC3)CCO[C@@H]2C1	6.99%
Cc1ccnc(OC[C@]23COC[C@H]2CN(C(=O)c2cnccn2)C3)n1	-7.1%
O=C(N1CCCC1)N1Cc2nccn2CC(Cn2ncccc2=O)C1 (stereo not drawn)	3.39%
Cc1occc1C(=O)N1C[C@@H](C(=O)NCc2ccco2)C[C@H]2OCC[C@H]21	1.08%
CCOc1cc(=O)n2c(c1C(=O)OCc1ccc(C)cc1)CCCC2	3.11%
COC(=O)c1cc2c(OC)c(OC)c(OC)cc2[nH]1	-0.555%
CCOCc1ncn2c1CN(C(=O)Nc1cccc(C)c1)CC2	-8.92%
CN(Cc1ccccn1)C1COC2(CCN(Cc3nccs3)CC2)C1 (stereo not drawn)	-16.2%
Cc1ccc(-c2noc(C3CCN3C(=O)c3c(C)noc3C)n2)s1 (stereo not drawn)	6.09%
C=Cn1cc(CN2CCC(c3ncc(Cl)cc3S(C)(=O)=O)CC2)c(C)n1	7.38%
O=C(CCn1ccnc1)N1CC[C@H](Oc2ccc(F)cc2)[C@@H](O)CC1	-3.06%
CCn1nccc1CN(C)C(=O)Cn1nc(C)cc1C	6.18%

Compound	cytotoxicity at 10 µM
Cc1ncccc1Oc1nccnc1C1CCN(S(C)(=O)=O)CC1	-7.88%
CC(C)N(C)CCCNC(=O)c1cnn(C(C)(C)C)c1C(F)(F)F	7.25%
Cc1nc(COC(=O)c2cccnc2C)no1	-0.2%
CCN(Cc1ccoc1)C(=O)Nc1ccccc1CN1CCOCC1	-14.8%
CC(NC(=O)c1ccc2c(c1)COC2)c1cccc(N2CCOC2=O)c1 (stereo not drawn)	14.9%
CNS(=O)(=O)CC(=O)N(C1CC1)C1Cc2ccccc2C1	3.45%
O=C(NCc1nnc2ccccn12)N1CCOC(c2ccsc2)C1 (stereo not drawn)	0.305%
CC1CN(C)CCN1C(=O)Cc1cc(Cl)c2c(c1)OCCO2 (stereo not drawn)	-3.47%
CCn1cc(CNc2ccc(Br)c(OC)c2)cn1	5.42%
CN(C)CCOc1ccc(N(C)S(=O)(=O)c2cnn(C)c2)cc1	-13.3%
CCNc1cc2c(nn1)CCN(C(=O)c1cc3c(s1)CCOC3)C2	-8.51%
Cc1ccc(C(=O)NCc2ccc(N(C)C)cc2)cn1	-6.23%
Cc1cnn(C2CN(CC(O)COCc3ccc4c(c3)OCO4)C2)c1 (stereo not drawn)	-5.41%
CCN(C)S(=O)(=O)N1CCCC1CC(=O)c1cccs1 (stereo not drawn)	-29%
CC(C)c1nnc(NC(=O)NC2CCOc3ccccc32)s1 (stereo not drawn)	18.1%
CC(c1cccc(O)c1)N(C)S(=O)(=O)c1cccnc1 (stereo not drawn)	9.46%
COC(=O)NCC(=O)NCC1(c2c(F)cccc2F)CCCC1	-3.56%
CN(C)c1nccc(N(C)Cc2ncnn2C)n1	6.09%
O=C(CN1CCSC(c2ccccc2)C1)NCc1ccccn1 (stereo not drawn)	14.5%
O=C1CCCN1c1cccc(CNCc2cc(F)ccc2F)c1	15.8%
CCCn1nnnc1COc1ccc(C(=O)OC)cc1	-5.58%
c1cnnc(NCC2CN(CCn3cncn3)CCO2)c1 (stereo not drawn)	-3.16%

Compound	cytotoxicity at 10 µM
Cc1cc(C)n(CC2CCCN2C(=O)Cc2cn3ccccc3n2)n1 (stereo not drawn)	2.47%
CC(C)COC(C)C(=O)NCc1ccccc1Cn1ccnc1 (stereo not drawn)	4.9%
CC(Cn1cccn1)NC(=O)Nc1ccc(N(C)C)nc1 (stereo not drawn)	14.4%
Cc1cc(C(=O)N2CCn3cc(CN4CCN(C)CC4)nc3C2)no1	-74.7%
CN1CCN(Cc2cnc3n2CCN(C(=O)c2ccnnc2)C3)CC1	-81.1%
COc1cccc(OC)c1-c1ccnc2cc(CC(=O)N(C)C)nn12	-8.86%
CN(C)C(=O)CCC1CCCN(Cc2cccc(-c3ccccn3)c2)C1 (stereo not drawn)	3.45%
CCc1nn(C)c(Cl)c1CN(CCOC)Cc1cnn(C)c1	-6.5%
Cn1c(Cn2ccnc2)nnc1C1CCCN(Cc2ccncc2)C1 (stereo not drawn)	12.1%
CN(CC1=CCCN(Cc2cccc(C#N)c2)C1)C(=O)c1ccco1	-5.15%
O=C(CSCC1CC1)N1CCCC2(CCC(=O)N(CC3CC3)C2)C1 (stereo not drawn)	3.8%
OCC1CCCN(c2ncnc3c2Cc2ccccc2OC3)C1 (stereo not drawn)	1.44%
COc1ccc(CCC(=O)N2CCNCC2C(=O)N2CCCC2)cc1 (stereo not drawn)	1.18%
O=C1CN(Cc2cn(CC3CCN(C4CCSCC4)CC3)nn2)CCN1	-48.2%
Cc1cc(CN(C)CC2(O)CCCN(CCC3CCCCC3)C2=O)no1 (stereo not drawn)	-14.4%
CCc1ccc(CN(C)C(=O)C2CC(=O)N(c3cccc(O)c3)C2)nc1 (stereo not drawn)	-3.57%
CCCc1nccn1-c1ccncc1	17.3%
CCn1cc(S(=O)(=O)NC2CCCN(CC3CCCCC3)C2)cn1 (stereo not drawn)	-7.25%
COCCN1CCN(Cc2ccc(C(C)=O)cc2)[C@H]2CS(=O)(=O)C[C@H]21	-0.571%
CCc1cn[nH]c1C1CCCN(C(=O)c2cc(C(C)C)on2)C1 (stereo not drawn)	-8.6%
COC(=O)c1ccn(CC(=O)Nc2nn(CC3CC3)c3ccccc23)n1	4.95%
CCc1cc(NCC(N)=O)nc(N2CCCCC2)n1	9.95%

Compound	cytotoxicity at 10 µM
Cc1ccccc1-c1noc(-c2ccc(NCC3COCCO3)nc2)n1 (stereo not drawn)	3.41%
O[C@@]1(CN2CCN(Cc3ccncc3)CC2)CCCN2CCCC[C@@H]21	8.91%
O=C(NCCn1ccnc1-c1cc2n(n1)CCCNC2)c1ccncc1	-1.84%
CCN(CC1CCOCC1)C(=O)CCNC(=O)c1ccccc1F	-43.1%
Cc1cc(Cl)ccc1C(=O)N1C[C@H](C2CC2)[C@@H](N)C1	-46.6%
CC(Cn1cncn1)NCc1n[nH]c2c1CCCCC2 (stereo not drawn)	-4.39%
COc1ccc(C)cc1-n1cnnc1C1CC(=O)N(C)C1 (stereo not drawn)	-9.25%
Cc1nc(CN(C)Cc2cnc(N3CCOCC3)s2)no1	1.87%
COCc1nc(Cn2c(C)cc(C(F)(F)F)cc2=O)no1	-2.74%
COc1cc(C)ccc1C(=O)N1CCC2(CCC(=O)N(C(C)C)C2)CC1	3.76%
Cc1nccn1Cc1nnc(C2CCCN(Cc3ccncc3)C2)n1C (stereo not drawn)	-1.63%
COCCc1ncc(CN2CCC(Oc3ccccc3C)CC2)cn1	4.67%
O=C(Cc1ccc2c(c1)CCCC2)NCCNc1cnccn1	-0.882%
Cc1noc(NC(=O)c2ccc(Br)o2)n1	-3.75%
COc1ccnc(N2CCN(C(=O)CN3CCOCC3)CC2)n1	-0.819%
O=C(NCCOc1ccc2c(c1)OCO2)C1CC(=O)N(C2CC2)C1 (stereo not drawn)	-6.75%
CCc1nccn1C1CCCN(C(=O)CCOCC(F)(F)F)C1 (stereo not drawn)	-9.39%
COc1cc(CNC(=O)c2c(C)noc2C)ccn1	-8.83%
CC(C)c1ccc(OCCC(=O)N2CCC(C(N)=O)CC2)cc1	-11.5%
O=C(c1cnn(-c2ccccc2Cl)c1)N1CCN(CCO)CC1	-4.26%
COc1c(C2CCCN2CC(=O)Nc2nc(C)cs2)c(C)nn1C (stereo not drawn)	-6.76%
CCN1CCC(NC(=O)CN2CCCCC2Cn2cc(C)cn2)CC1 (stereo not drawn)	0.144%

Compound	cytotoxicity at 10 µM
Cc1cc(C)c(CNC(=O)N2CCCC2c2ccccc2)c(=O)[nH]1 (stereo not drawn)	-0.818%
Cc1nc(CN(C)C2CCN(CCCOc3ccccc3)C2)no1 (stereo not drawn)	-9.26%
Cc1cnn(CC2CN(Cc3nc(N)c4ccccc4n3)CCO2)c1 (stereo not drawn)	5.9%
Cc1cc(F)ccc1S(=O)(=O)NCc1cccc(C(=O)N2CCCC2)c1	-1.2%
CCCC(=O)N(CCCN1CCOCC1)c1nc2c(F)cccc2s1	-10.7%
Cc1cc(C(=O)N2CCO[C@H]3[C@H](Oc4ccccn4)CC[C@@H]32)c(C)[nH]1	-107%
O=C(NCC1CCOCC1)[C@H]1C[C@@H]2CCN(Cc3ccccc3)C[C@H]2O1	1.03%
Cc1ccc(N2C[C@H]3CCN(Cc4ccncc4)C[C@H]3C2)nn1	-111%
CNC(=O)CN1C(=O)CCC12CCCN(Cc1cccc(F)c1)C2 (stereo not drawn)	-5.51%
c1ccc(CN2CCC3(CC2)CCN(Cc2cccnc2)C3)nc1	-78.6%
Cc1ncsc1CN1C[C@@H]2COC[C@]2(C(=O)NC2CC(F)(F)C2)C1	-103%
COc1cc(N2C[C@H]3CCC[C@@H](CN(C)C)[C@H]3C2)ncn1	-78.3%
O=C(C1CCC1)N1CC[C@H](O)[C@@H]1Cc1cccnc1	-105%
c1ccc(O[C@@H]2CO[C@@]3(CCCN(CC4CCOCC4)C3)C2)nc1	-82.6%
O=C1CO[C@@H]2CN(Cc3nccs3)C[C@H]2N1Cc1ccncc1	-66.6%
Cn1cccc1C(=O)N1CC2(CCN(C(=O)c3cccnc3)C2)C1	-98.4%
CCOCCN1C[C@@H]2CCCO[C@@H]2[C@H](NC(=O)c2cnoc2C)C1	-119%
c1cc(CN2C[C@@H]3OCCN(CCN4CCCC4)[C@@H]3C2)ccn1	3.39%
FC(F)(F)CCc1ccnc(NC2CCC(n3cnnc3)CC2)n1 (stereo not drawn)	-6.71%
COc1ccnc(N2C[C@H]3CC[C@@H](C2)N(CC2CCC2)C3=O)n1	-0.054%
